Measurements as given in ChEMBL document CHEMBL1157060, “Antiviral and anti-inflammatory metabolites from the soft coral Sinularia capillosa” (J Nat Prod, 2010).
Active and inactive are the calls of the source. No cut-off for these calls is given here.

Tests used:
Klebsiella aerogenes = test: Antibacterial activity against Enterobacter aerogenes ATCC 13048 at 100 ug/ml after 24 hrs; format: functional, organism-based
RAW264.7 [1] = test: Antiinflammatory activity in mouse RAW264.7 cells assessed as inhibition of LPS-stimulated COX2 expression at 10 uM after 16 hrs by Western blot analysis relative to control; format: functional
How it was run: (§1)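 LPS-stimulated RAW 264.7 macrophages were treated with each compound at 10 µM. iNOS and COX-2 protein levels were measured by immunoblot, with β-actin also probed. Band intensity was expressed relative to the LPS-alone group, set at 100%. Data are mean ± SEM (n = 5), and significance versus LPS alone was set at P < 0.05. CAPE at 10 µM served as positive control.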

A549 = test: Cytotoxicity against human A549 cells after 2 days by MTT assay; format: functional
How it was run: (§2)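 The value reported is the ED50 against each tumour cell line. Mithramycin was run as positive control.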

Shigella sonnei = test: Antibacterial activity against Shigella sonnei ATCC 11060 at 100 ug/ml after 24 hrs; format: functional, organism-based
Yersinia enterocolitica = test: Antibacterial activity against Yersinia enterocolitica ATCC 23715 at 100 ug/ml after 24 hrs; format: functional, organism-based
Serratia marcescens = test: Antibacterial activity against Serratia marcescens ATCC 25419 at 100 ug/ml after 24 hrs; format: functional, organism-based
Salmonella enterica = test: Antibacterial activity against Salmonella enteritidis ATCC 13076 at 100 ug/ml after 24 hrs; format: functional, organism-based; conditions: Salmonella enterica subsp. enterica serovar Enteritidis
HT-29 = test: Cytotoxicity against human HT-29 cells after 2 days by MTT assay; format: functional; how it was run: as §2
P388 = test: Cytotoxicity against mouse P388 cells after 2 days by MTT assay; format: functional; conditions: for EC50: P388, 48 h, read-out: ED50 (the source's name); how it was run: as §2
RAW264.7 [2] = test: Antiinflammatory activity in mouse RAW264.7 cells assessed as inhibition of LPS-stimulated iNOS expression at 10 uM after 16 hrs by Western blot analysis relative to control; format: functional; how it was run: as §1
Human betaherpesvirus 5 = test: Antiviral activity against HCMV assessed as protection from virus-induced cytopathogenicity after 7 days by coulter counter; format: functional, organism-based; conditions: Human betaherpesvirus 5, 168 h

Row | SMILES | Activity (Klebsiella aerogenes) | inhibition (RAW264.7 [1]) | Activity (A549) | Activity (Shigella sonnei) | Activity (Yersinia enterocolitica) | Activity (Serratia marcescens) | Activity (Salmonella enterica) | Activity (HT-29) | EC50 (P388) | inhibition (RAW264.7 [2]) | Activity (P388) | IC50 (Human betaherpesvirus 5) | EC50 (A549; A549, 48 h, read-out: ED50 (the source's name)) | EC50 (HT-29; HT-29, 48 h, read-out: ED50 (the source's name))
1 | CC1=CC(=O)C(C/C=C(\C)CC/C=C(\C)CC/C=C(\C)CC[C@H](O)C(C)(C)O)=CC1=O [CAPILLOQUINONE] | inactive | inactive | inactive | inactive | inactive | inactive | inactive | inactive | 9.8 µM | – | – | – | – | –
2 | C=CC(=C)C(CCC(C)Cc1cc(C(=O)OC)co1)OC(C)=O (stereo unspecified) | inactive | inactive | inactive | inactive | inactive | inactive | inactive | inactive | – | inactive | inactive | – | – | –
3 | C/C(=C\CC[C@]1(C)C=Cc2cc(O)c(C)cc2O1)Cc1cc(C)co1 [CAPILLOBENZOPYRANOL] | inactive | inactive | inactive | inactive | inactive | inactive | inactive | inactive | 12.7 µM | – | – | – | – | –
4 | C/C(=C\Cc1cc(O)c(C)cc1O)CC/C=C(\C)Cc1cc(C)co1 | inactive | inactive | inactive | inactive | inactive | inactive | inactive | inactive | – | – | inactive | 15 µM | – | –
5 | CC1(C)CC(O)C[C@@]2(C)OC(=O)C=C12 (stereo partly specified) | inactive | inactive | inactive | inactive | inactive | inactive | inactive | inactive | – | inactive | inactive | – | – | –
6 | CO[C@](C)(CC/C=C(\C)Cc1cc(C)co1)[C@@H]1Cc2cc(O)c(C)cc2O1 [CAPILLOBENZOFURANOL] | inactive | inactive | inactive | inactive | inactive | inactive | inactive | inactive | – | inactive | inactive | 13.5 µM | – | –
7 | CC1=CC(=O)C(C/C=C(\C)CC/C=C(\C)Cc2cc(C)co2)=CC1=O | inactive | – | inactive | inactive | inactive | inactive | inactive | inactive | – | – | inactive | 5.9 µM | – | –
8 | C=C/C(C)=C/CCC(C)Cc1cc(C(=O)O)co1 (stereo unspecified) | inactive | inactive | inactive | inactive | inactive | inactive | inactive | inactive | – | inactive | inactive | – | – | –
9 | C=C1CC[C@H](C)/C(C)=C\[C@H]2[C@H]1CC[C@]2(C)O | inactive | inactive | inactive | inactive | inactive | inactive | inactive | inactive | – | inactive | inactive | – | – | –
10 | CO[C@H](C(=O)[C@@H](O)[C@@H](C)O)[C@@H]1Cc2cc3cc(O[C@H]4C[C@@H](O[C@@H]5C[C@@H](O)[C@H](O)[C@@H](C)O5)[C@H](O)[C@@H](C)O4)c(C)c(O)c3c(O)c2C(=O)[C@H]1O[C@H]1C[C@@H](O[C@@H]2C[C@@H](O)[C@@H](O[C@@H]3C[C@](C)(O)[C@H](O)[C@@H](C)O3)[C@@H](C)O2)[C@H](O)[C@@H](C)O1 [PLICAMYCIN] | – | – | – | – | – | – | – | – | 0.06 µM | – | – | – | 0.07 µM | 0.07 µM
